Columns and labels:
[1] = Antiproliferative activity against BALB/c mouse splenocytes assessed as inhibition of [3H]thymidine incorporation into DNA at 10 uM after 24 hrs […] relative to control; assay type: cell-based, Splenocyte
In short: (§1)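 Spleens from male BALB/c mice (5–6 weeks) were teased into single cells in RPMI-1640 with 20 mM Hepes (pH 7.35) and checked by trypan blue. After 30 min preincubation, 10^6 cells/ml were held in medium with 15% FCS, with compound dissolved in medium. Incubation was at 37° in air-CO₂ (95:5). [³H]-thymidine (2 μCi/ml) was added after 1 h and the run stopped 24 h later. Read-out is cpm/10^6 cells; % inhibition = [1 − cpm treated/cpm control]×100; Student's t-test.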

[2] = Antiproliferative activity against BALB/c mouse splenocytes assessed as inhibition of [3H]thymidine incorporation into DNA at 100 uM after 24 hrs […] relative to control; assay type: cell-based, Splenocyte; in short: as §1
[3] = Antiproliferative activity against BALB/c mouse splenocytes assessed as inhibition of [3H]thymidine incorporation into DNA at 1 uM after 24 hrs […] relative to control; assay type: cell-based, Splenocyte; in short: as §1
[4] = Antiproliferative activity against Syrian hamster hepatoma cells assessed as inhibition of [3H]thymidine incorporation into DNA at 10 uM after 24 hrs […] relative to control; assay type: functional; conditions: Mesocricetus auratus
In short: (§2)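 Hepatoma was raised in Syrian hamsters by s.c. Kirkman-Robbins hepatoma pulp. Tumour cells were freed mechanically and with 0.4% collagenase plus 0.2% trypsin (>95% viable). After 30 min preincubation, 0.5×10^6 cells/ml were held in RPMI-1640 with 15% FCS and compound in medium at 37°, air-CO₂ (95:5). [³H]-thymidine (2 μCi/ml) was added at 1 h and incubation ended 24 h later. Read-out is cpm/10^6 cells; % inhibition vs control; Student's t-test.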

[5] = Antiproliferative activity against Syrian hamster hepatoma cells assessed as inhibition of [3H]thymidine incorporation into DNA at 100 uM after 24 hrs […] relative to control; assay type: functional; conditions: Mesocricetus auratus; in short: as §2

| Structure (SMILES) | inhibition at 24 h, 10 µM [1] [%] | inhibition at 24 h, 100 µM [2] [%] | inhibition at 24 h, 1 µM [3] [%] | inhibition at 10 µM [4] [%] | inhibition at 100 µM [5] [%] |
| --- | --- | --- | --- | --- | --- |
| CC(C)CC(=O)O[C@@H]1OC=C(CO)[C@@H]2CC=C(CO)[C@@H]12 | 25 | 60 | 15 | – | – |
| CC(C)CC(=O)O[C@@H]1OC=C(CO[C@@H]2O[C@H](CO)[C@@H](O)[C@H](O)[C@H]2O)[C@@H]2CC=C(CO)[C@@H]12 | 24 | 59 | 4 | 12 | 69 |
| C=C1[C@H]2[C@H](OC(=O)CC(C)C)OC=C(CO[C@@H]3O[C@H](CO)[C@@H](O)[C@H](O)[C@H]3O)[C@@H]2C[C@@H]1O | 16 | 45 | 9 | 18 | 75 |

From ChEMBL document CHEMBL1158998, “Studies on iridoids of tissue cultures of Penstemon serrulatus: isolation and their antiproliferative properties” (J Nat Prod, 1992)
